From ChEMBL document CHEMBL1125684, “Novel site-directed affinity ligands for GABA-gated chloride channels: synthesis, characterization, and molecular modeling of 1-(isothiocyanatophenyl)-4-tert-butyl-2,6,7-trioxabicyclo[2.2.2]octanes ” (J Med Chem, 1991)

Legend:
[1] = target: T1, GABA-A receptor; anion channel (Rattus norvegicus) (UniProt O09028+P15431+P18506+P18508+P19969+P20236+P23574+P23576+P28471+P28473+P30191+P62813+P63079+P63138+Q91ZM7+Q9ES14); assay: Displacement of [35S]TBPS binding to rat cortical homogenates at 2400 nM
Method in brief: (§1)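 Cortical homogenate (twice-washed, 1:15) pretreated 1 h on ice with acylator (60 nM or 600–2400 nM) plus 200 mM NaCl. It was then washed five times by centrifugation in pH 7.4 phosphate/100 mM NaCl and resuspended chloride-free. Saturation binding used 2–5 nM [35S]TBPS with 0–160 nM unlabeled TBPS, 200 mM NaCl, 2 h at 25 °C. Nonspecific binding was defined by 20 µM picrotoxinin. Kd and Bmax came from Scatchard plots, mean of 3–5 experiments.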

[2] = target: GABA-A receptor; anion channel; assay: Apparent affinity by displacement of pre-incubated [35S]-TBPS from rat cortical homogenates at 600 nM; method in brief: as §1
[3] = target: GABA-A receptor; anion channel; assay: Apparent affinity by displacement of preincubated [35S]TBPS from rat cortical homogenates at 2400 nM; method in brief: as §1
[4] = target: GABA-A receptor; anion channel; assay: Inhibition of [35S]-TBPS binding to rat cortical membranes after 60 minute pre-incubation with radioligand; assay type: cell membranes, Membrane
Method in brief: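 Washed cortical homogenate was incubated with 5 nM [35S]TBPS for 60 min before acylator was added, in pH 7.4 potassium phosphate with 200 mM NaCl at 25 °C. Bound radioligand was collected by GF/B filtration and counted by scintillation. Nonspecific binding was defined by 20 µM picrotoxinin. Inhibition was expressed as percent of control binding without acylator; N ≥ 1.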

[5] = target: T1, GABA-A receptor; anion channel (Rattus norvegicus); assay: Displacement of [35S]TBPS binding to rat cortical homogenates at 600 nM; method in brief: as §1
[6] = target: GABA-A receptor; anion channel; assay: Apparent affinity by displacement of preincubated [35S]-TBPS from rat cortical homogenates at 1500 nM; method in brief: as §1
[7] = target: T1, GABA-A receptor; anion channel (Rattus norvegicus); assay: Displacement of [35S]TBPS binding to rat cortical homogenates at 1200 nM; method in brief: as §1
[8] = target: T1, GABA-A receptor; anion channel (Rattus norvegicus); assay: Displacement of [35S]TBPS binding to rat cortical homogenates at 1500 nM; method in brief: as §1
[9] = target: T1, GABA-A receptor; anion channel (Rattus norvegicus); assay: Displacement of [35S]TBPS binding to rat cortical homogenates (control); method in brief: as §1
[10] = target: GABA-A receptor; anion channel; assay: Apparent affinity by displacement of pre-incubated [35S]-TBPS from rat cortical homogenates (control); method in brief: as §1
[11] = target: GABA-A receptor; anion channel; assay: Inhibition of [35S]TBPS binding to rat cortical membranes; assay type: cell membranes, Membrane
Method in brief: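 Coincubation: 5 nM [35S]TBPS and acylator (5–1000 nM or 50–10000 nM, depending on ligand) were added simultaneously to washed cortical homogenate. Incubation was in pH 7.4 potassium phosphate with 200 mM NaCl, 2 h at 25 °C. Binding was read by filtration and scintillation, with nonspecific binding defined by 20 µM picrotoxinin. Inhibition was taken as percent of control; N ≥ 3.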

[12] = target: GABA-A receptor; anion channel; assay: Apparent affinity by displacement of preincubated [35S]TBPS from rat cortical homogenates at 1200 nM; method in brief: as §1
[13] = target: Gamma-aminobutyric acid receptor subunit gamma-1 (Rattus norvegicus) (UniProt P23574); assay: Displacement of [35S]TBPS binding to rat cortical homogenates at 60 nM; method in brief: as §1
Sequence of Gamma-aminobutyric acid receptor subunit gamma-1 (Rattus norvegicus) (P23574 whole entry): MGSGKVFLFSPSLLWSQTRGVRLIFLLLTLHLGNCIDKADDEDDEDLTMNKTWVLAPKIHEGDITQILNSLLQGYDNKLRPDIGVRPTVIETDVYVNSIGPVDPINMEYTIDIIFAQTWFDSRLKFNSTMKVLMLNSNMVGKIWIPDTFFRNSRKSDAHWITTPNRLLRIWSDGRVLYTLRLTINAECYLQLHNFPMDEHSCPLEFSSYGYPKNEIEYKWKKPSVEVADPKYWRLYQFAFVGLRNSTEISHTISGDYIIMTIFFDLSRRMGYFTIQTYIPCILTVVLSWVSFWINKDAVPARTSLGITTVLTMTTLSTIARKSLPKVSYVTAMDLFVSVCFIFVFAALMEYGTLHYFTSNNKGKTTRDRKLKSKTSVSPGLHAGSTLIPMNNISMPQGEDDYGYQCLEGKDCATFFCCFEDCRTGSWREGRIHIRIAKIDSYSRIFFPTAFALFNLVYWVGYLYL

[14] = target: Gamma-aminobutyric acid receptor subunit gamma-1 (Rattus norvegicus, UniProt P23574); assay: Apparent affinity by displacement of preincubated [35S]TBPS from rat cortical homogenates at 60 nM; method in brief: as §1
Sequence of Gamma-aminobutyric acid receptor subunit gamma-1 (P23574 whole entry): as above

Row | Compound | Bmax [1] | Kd [2] | Kd [3] | IC50 [4] | Bmax [5] | Kd [6] | Bmax [7] | Bmax [8] | Bmax [9] | Kd [10] | IC50 [11] | Kd [12] | Bmax [13] | Kd [14]
1 | CC(C)(C)C12COC(c3ccccc3N=C=S)(OC1)OC2 | 1030 fM assay-1 | 0.0573 µM | 0.058 µM | 7.5 µM | 915 fM assay-1 | 0.0563 µM | 817 fM assay-1 | 869 fM assay-1 | 963 fM assay-1 | 0.0467 µM | 0.609 µM | 0.0507 µM |  | 
2 | CC(C)(C)C12COC(c3ccc(N=C=S)cc3)(OC1)OC2 |  |  |  | 0.09 µM |  |  |  |  | 955 fM assay-1 | 0.047 µM | 0.062 µM |  | 644 fM assay-1 | 0.0722 µM
3 | CC(C)(C)C12COC(c3cccc(N=C=S)c3)(OC1)OC2 | 1010 fM assay-1 | 0.0445 µM | 0.0738 µM | 5.4 µM | 925 fM assay-1 | 0.0558 µM | 889 fM assay-1 | 928 fM assay-1 | 1080 fM assay-1 | 0.0353 µM | 0.57 µM | 0.0518 µM |  | 
